HSP90 refold inh – HSP90 refolding inhibition in rabbit reticulocyte lysate | luciferase refolding luminescence, 3 h | inhibition, % at 5.6 µM | hit rate 0.91% among 290,000 | AID 1789;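 active means inhibition above the screen-wide mean plus 3 SD, computed separately per campaign, cut at about 16% in these data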;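 further: 0% = DMSO wells and 100% = 60 µM geldanamycin wells; inhibitors lower the luminescence because luciferase stays unfolded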
STAT1 inh – inhibitors of IFN-gamma induced STAT1 signaling | inhibition, % at 5.5 µM | hit rate 0.35% among 200,000 | NIH 3T3 STAT1-luciferase reporter, luminescence | AID 920;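 active means inhibition above a set limit, the mean inhibition across all tested compounds plus 3 SD, cut at about 34% in these data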;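 further: 0% = IFN-gamma with DMSO and 100% = IFN-gamma with 300 µM nifuroxazide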
STAT3 inh – STAT3 signaling inhibition. U3A cells, IL-6 STAT3-luciferase reporter, luminescence; host cell line lacks STAT1. inhibition, % at 5.5 µM. hit rate 0.89% among 190,000. AID 862;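 active means inhibition above the mean inhibition across all screened compounds plus 3 SD, cut at about 44% in these data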;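 further: 0% = DMSO only wells and 100% = 100 µM nifuroxazide control wells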
STAT3 act – increases IL-6 driven STAT3 reporter signal; U3A cells, IL-6 STAT3-luciferase reporter, luminescence; 100% = signal with IL-6 EC80 alone; activation (% of control), % at 5.6 µM; hit rate 0.91% among 190,000; AID 871;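 active means activation above the screen-wide mean of compound activation plus 3 SD, cut at about 130% in these data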;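 further: 0% = background luminescence of wells with medium and substrate only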
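Material: STAT3-luciferase reporter U3A cells; Probe or stimulus: IL-6 (33 ng/mL); Incubation: compound pre-incubation 1 h before IL-6, then 6 h stimulation at 37 °C; Technique: luminescence from STAT3-driven luciferase reporter; Evaluation: % activation versus median of IL-6-stimulated wells; Controls: IL-6-only high control.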
HSP90 confirm – HSP90 inhibition, confirmation assay | shares compounds with HSP90 refold inh | rabbit reticulocyte lysate, luciferase refolding luminescence, 3 h | inhibition, % at 5.9 µM | hit rate 64% among 2,300; in the data active means inhibition above about 18%;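 further: 0% = vehicle wells and 100% = reference inhibitor wells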
luciferase ctr – firefly luciferase inhibition, HSP90 counter-screen; purified native firefly luciferase, luminescence; hit rate 48% among 2,300; inhibition, % at 5.9 µM; AID 1847; shares compounds with HSP90 refold inh;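 active means inhibition above the mean inhibition of all tested sample wells plus 3 SD, cut at about 10% in these data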;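 further: 0% = DMSO with luciferase and 100% = wells lacking luciferase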
Target sequence (P08659 whole entry, looked up): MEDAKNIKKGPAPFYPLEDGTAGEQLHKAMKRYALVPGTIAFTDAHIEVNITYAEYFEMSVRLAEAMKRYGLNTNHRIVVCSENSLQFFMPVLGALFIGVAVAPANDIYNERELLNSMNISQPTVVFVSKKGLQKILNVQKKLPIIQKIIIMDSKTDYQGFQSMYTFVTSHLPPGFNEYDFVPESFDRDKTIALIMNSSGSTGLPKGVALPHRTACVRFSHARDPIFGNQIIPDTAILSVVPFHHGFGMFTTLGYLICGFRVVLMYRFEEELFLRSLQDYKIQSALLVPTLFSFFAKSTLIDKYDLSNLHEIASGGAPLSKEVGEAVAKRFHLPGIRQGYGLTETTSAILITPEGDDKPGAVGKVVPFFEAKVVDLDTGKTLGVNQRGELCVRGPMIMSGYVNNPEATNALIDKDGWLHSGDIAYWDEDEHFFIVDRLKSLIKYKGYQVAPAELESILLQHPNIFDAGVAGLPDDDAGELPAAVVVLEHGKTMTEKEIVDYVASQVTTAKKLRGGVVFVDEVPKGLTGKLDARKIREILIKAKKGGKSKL
* = called active by the depositor; x = no result given. Sampled rows, rich in hits. Any-hit rate of the full collection: about 2%.

SMILES	HSP90 refold inh	STAT1 inh	STAT3 inh	STAT3 act	HSP90 confirm	luciferase ctr
COc1ccc2cc3cc(C(=O)NCCCN4CCc5ccccc5C4)sc3nc2c1	-4	-34	-39	128	x	x
Cc1ccc(NC(=O)c2cc3ccccc3oc2=N)cc1	55*	x	x	x	20*	31*
COc1ccccc1CC(=O)O/N=C(\N)c1ccccn1	3	x	x	x	x	x
N/C(=N\NC(=O)Nc1ccccc1)c1ccccn1	32*	x	x	x	9	-1
CN(C)C1=NC(=O)/C(=C\c2ccccc2)S1	38*	-3	9	94	-11	-15
Cc1cc2ncc(-c3ccccc3)nc2cc1C	15	x	x	x	x	x
O=C(/C=C/c1c(F)cccc1Cl)c1ccc(O)cc1	24*	x	x	x	6	-28
COc1cccc(/C=C2\Oc3ccc(O)cc3C2=O)c1O	17*	x	x	x	33*	34*
Cc1cc2ccccc2c(=O)n1CC(=O)NCC(=O)N(C)Cc1ccccc1	-1	-3	3	103	x	x
Cc1cccc(-c2onc3ccc(C(=O)/C=C/N(C)C)cc23)c1	39*	x	x	x	-3	-8
N#Cc1ccc(COC(=O)c2cnc(Cl)c(Cl)c2)cc1	-3	x	x	x	x	x
Cc1ccc(/C(O)=C2\C(=O)C(=O)N(C)C2c2cccc([N+](=O)[O-])c2)cc1 (configuration not stated)	9	x	x	x	x	x
CCN(CC)S(=O)(=O)c1ccc(C)c(NC(=O)CN2CCN(Cc3ccccc3)CC2)c1	29*	x	x	x	5	-1
Cc1cccnc1NC(=O)c1c(O)c2cccc3c2n(c1=O)CCC3	3	1	0	106	x	x
COc1ccc(C(=O)Nn2c(SCc3cccc([N+](=O)[O-])c3)nc3ccccc3c2=O)cc1	44*	-49	7	96	50*	42*
COc1ccc(C(=O)NCCn2cc(SCC(=O)NCC3CCCO3)c3ccccc32)cc1 (configuration not stated)	29*	x	x	x	15	3
C=C(Cl)COc1ccc2c(CCC)cc(=O)oc2c1	7	3	13	90	x	x
CCC(C(=O)OCC(=O)N(CCOC)c1c(N)n(Cc2ccccc2)c(=O)[nH]c1=O)c1ccccc1 (configuration not stated)	3	x	x	x	x	x
COc1ccc(OCc2cccc(C(=O)Nc3cc(C)on3)c2)cc1	40*	58*	69*	44	65*	58*
CN(C)S(=O)(=O)N1CCc2ccccc2C1	8	-7	6	97	x	x
CCC(CC)C1C(C#N)=C(N)Oc2n[nH]c(-c3ccccc3)c21 (configuration not stated)	18*	4	12	95	-8	-2
Cc1ccc(/C=N/Nc2nnc(Cl)c3ccccc23)cc1	-3	-34	-4	107	x	x
O=C(N/N=C/c1ccc(N2CCOCC2)cc1)c1ccccn1	26*	x	x	x	14	1
Cc1ccc([N+](=O)[O-])cc1N=C1C(=O)Nc2ccccc21	22*	x	x	x	-2	-11
COc1ccc(OC)c(C(c2c(O)nc(SC)[nH]c2=O)c2c(O)nc(SC)[nH]c2=O)c1	0	x	x	x	x	x
SMILES	HSP90 refold inh	STAT1 inh	STAT3 inh	STAT3 act	HSP90 confirm	luciferase ctr
COc1cccc(NC(=O)c2cccc(C(=O)Nc3cccc(OC)c3)c2)c1	-1	x	x	x	x	x
COCCNC(=O)CN(Cc1ccccc1)S(=O)(=O)c1ccc2nc(C)sc2c1	-4	x	x	x	x	x
Cc1cccc(C)c1N1CCN(CCn2c(=S)[nH]c3ccccc3c2=O)CC1	2	x	x	x	x	x
CC(C)(C)C(=O)Nc1cc2c3c(c1)CCC(=O)N3CCC2	-1	x	x	x	x	x
COc1cc(NCCCC(C)N)c2ncccc2c1 (configuration not stated)	23*	-4	1	102	5	-6
CCc1nn(CC(=O)NCCC(C)C)c(=O)c2cc3c(OC)cccc3n12	5	x	x	x	x	x
CN(C)c1cccc(C(=O)N/N=C/c2ccccc2F)c1	36*	69*	89*	28	73*	60*
CC(=O)c1sc2nc(C)cc(C)c2c1N	-2	-3	20	89	x	x
CCc1c(C(=O)OCc2ccccc2)[nH]c(C)c1C	-5	x	x	x	x	x
CCN(CC)c1ccc(C2Nc3cccc4cccc(c34)N2)cc1	57*	x	x	x	2	-7
O=C(O)C(Cc1ccccc1)N1C(=O)c2ccccc2C1=O (configuration not stated)	0	-3	-13	108	x	x
Cc1nnc(N/N=C/c2ccccc2O)n1N	58*	-10	-7	109	-4	-18
COc1ccc2cc3cc(C(=O)NC4CC4)sc3nc2c1	21*	x	x	x	47*	29*
Cc1cccc(NC(=O)c2cc3ccccc3oc2=O)c1	20*	x	x	x	33*	13*
Cc1ccc(-n2[nH]c(=O)c(-c3ccccn3)c2C)cc1	70*	76*	88*	25	81*	76*
Cc1cc(C(=O)N/N=C2\CCCC(=O)C2)c(C)n1-c1ccccc1	31*	-31	-7	102	-5	-18
Cc1ccc(NC(=S)c2nc3ccccc3[nH]2)cc1	19*	-21	37	78	23*	7
O=C(CSc1nc2ccccc2[nH]1)Nc1ccc(N2CCOCC2)cc1	-2	x	x	x	x	x
Cc1ccc(-c2nc3nc4ccccc4nc3n2Cc2ccco2)cc1	47*	-27	35	75	20*	0
COc1cccc(NC(=O)Nc2nc(-c3ccc(OC)c(OC)c3)cs2)c1	2	x	x	x	x	x
Cc1cc(C)c(NC(=O)CS(=O)CC(=O)Nc2ccc(-n3cnnn3)c(C)c2)c(C)c1 (configuration not stated)	-1	x	x	x	x	x
CC(=O)Oc1cc(OC(C)=O)c2c(C)cc(=O)oc2c1	21*	-6	-1	105	-2	-4
CC1Sc2ccc(S(=O)(=O)CCC(=O)N(C)Cc3ccccc3)cc2NC1=O (configuration not stated)	1	x	x	x	x	x
O=C(N/N=C/c1cccnc1)c1ccc(NC(=O)c2ccccc2Cl)cc1	-7	x	x	x	x	x
CC(=O)Nc1cccc(-c2cn3ccccc3n2)c1	1	-19	9	98	x	x
SMILES	HSP90 refold inh	STAT1 inh	STAT3 inh	STAT3 act	HSP90 confirm	luciferase ctr
O=C(CN1C(=O)COc2ccc(S(=O)(=O)N3CCCCC3)cc21)NCc1ccc(Cl)cc1	-4	x	x	x	x	x
Cc1nnc(N/N=C\c2ccc(-c3ccccc3[N+](=O)[O-])o2)n1N	38*	-6	-31	127	-8	-12
COc1ccc(C(=O)NCC(=O)N/N=C(\C)c2ccco2)cc1OC	3	x	x	x	x	x
CC(C)c1ccc(C(=O)NC2=NCCS2)cc1	18*	-52	34	72	42*	38*
CCOC(=O)c1[nH]c2ccccc2c1NC(=O)c1ccco1	-2	-5	7	99	x	x
COC(=O)c1sc(S(=O)(=O)Nc2ccc(C)cc2)c(C(=O)OC)c1C	1	6	21	88	x	x
CCCOc1ccc(C2Nc3cccc4cccc(c34)N2)cc1	39*	x	x	x	18*	-17
COc1ccc(CNC(=O)CN(C(=O)c2snc(C(N)=O)c2N)c2ccccc2F)cc1	4	x	x	x	x	x
C=CCc1ccc(OCc2ccc(C(=O)O)o2)c(OC)c1	86*	x	x	x	83*	46*
COCCNC(=O)CN(C)S(=O)(=O)c1ccc(Br)cc1	-1	-1	4	100	x	x
